Key:
[1] = target: 5-hydroxytryptamine receptor 6 (Homo sapiens, UniProt P50406); assay: Inhibition of 5HT6 receptor
[2] = target: D(2) dopamine receptor (Homo sapiens, UniProt P14416); assay: Inhibition of dopamine D2 receptor
[3] = target: 5-hydroxytryptamine receptor 7 (Homo sapiens, UniProt P34969); assay: Inhibition of 5HT7 receptor
[4] = target: D(3) dopamine receptor (Homo sapiens, UniProt P35462); assay: Inhibition of dopamine D3 receptor
[5] = target: Cytochrome P450 2C9 (Homo sapiens, UniProt P11712); assay: Inhibition of CYP2C9; assay type: ADME
[6] = target: T1, D(4) dopamine receptor (Homo sapiens, UniProt P21917); assay: Inhibition of dopamine D4 receptor
T1 sequence (P21917 whole entry): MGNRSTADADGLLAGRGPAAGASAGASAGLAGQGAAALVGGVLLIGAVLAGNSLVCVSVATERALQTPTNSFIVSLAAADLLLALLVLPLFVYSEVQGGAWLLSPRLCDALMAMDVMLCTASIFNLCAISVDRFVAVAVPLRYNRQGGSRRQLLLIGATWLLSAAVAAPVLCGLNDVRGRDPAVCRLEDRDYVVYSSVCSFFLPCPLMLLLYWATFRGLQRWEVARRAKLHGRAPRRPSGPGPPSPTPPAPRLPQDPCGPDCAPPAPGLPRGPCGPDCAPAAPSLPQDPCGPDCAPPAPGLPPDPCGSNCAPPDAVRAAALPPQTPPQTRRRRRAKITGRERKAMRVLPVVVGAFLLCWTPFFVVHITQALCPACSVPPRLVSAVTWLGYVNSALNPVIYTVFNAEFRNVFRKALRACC

[7] = target: T2, 5-hydroxytryptamine receptor 1A (Homo sapiens, UniProt P08908); assay: Inhibition of 5HT1A receptor
T2 sequence (P08908 whole entry): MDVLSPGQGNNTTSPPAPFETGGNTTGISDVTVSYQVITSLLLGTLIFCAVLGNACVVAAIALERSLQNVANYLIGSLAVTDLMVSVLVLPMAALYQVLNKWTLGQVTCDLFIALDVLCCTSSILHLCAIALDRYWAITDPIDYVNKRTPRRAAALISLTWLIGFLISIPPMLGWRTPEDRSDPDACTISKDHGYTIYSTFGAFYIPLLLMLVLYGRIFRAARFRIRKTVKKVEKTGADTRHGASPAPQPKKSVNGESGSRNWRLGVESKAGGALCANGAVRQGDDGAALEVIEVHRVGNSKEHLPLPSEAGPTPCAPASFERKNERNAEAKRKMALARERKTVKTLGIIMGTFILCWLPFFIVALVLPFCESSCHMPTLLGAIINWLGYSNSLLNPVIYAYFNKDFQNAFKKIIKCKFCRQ

[8] = tested on: Mus musculus; assay: Antidepressant activity in mouse assessed as decrease in duration of immobility at 100 mg/kg, po during final 5 mins of the 6 mins session by forced swimming test; assay type: functional; set-up: scale not given: the % may be the effect or the level left
Method in brief: (§1)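 Mice swam 10 min in a 25-cm glass cylinder (10 cm diameter) holding 15 cm of water at 23 1 °C. Twenty-four hours later, drug was given po 60 min before retesting. Immobility (floating upright with only small movements keeping head above water) was totalled over the last 5 min of the 6-min test.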

[9] = target: Cytochrome P450 3A4 (Homo sapiens, UniProt P08684); assay: Inhibition of CYP3A4; assay type: ADME
[10] = tested on: Mus musculus; assay: Antidepressant activity in mouse assessed as decrease in duration of immobility at 10 mg/kg, po during final 5 mins of the 6 mins session by forced swimming test; assay type: functional; set-up: scale not given: the % may be the effect or the level left; method in brief: as §1
[11] = target: T3, Cytochrome P450 1A2 (Homo sapiens, UniProt P05177); assay: Inhibition of CYP1A2; assay type: ADME
T3 sequence (P05177 whole entry): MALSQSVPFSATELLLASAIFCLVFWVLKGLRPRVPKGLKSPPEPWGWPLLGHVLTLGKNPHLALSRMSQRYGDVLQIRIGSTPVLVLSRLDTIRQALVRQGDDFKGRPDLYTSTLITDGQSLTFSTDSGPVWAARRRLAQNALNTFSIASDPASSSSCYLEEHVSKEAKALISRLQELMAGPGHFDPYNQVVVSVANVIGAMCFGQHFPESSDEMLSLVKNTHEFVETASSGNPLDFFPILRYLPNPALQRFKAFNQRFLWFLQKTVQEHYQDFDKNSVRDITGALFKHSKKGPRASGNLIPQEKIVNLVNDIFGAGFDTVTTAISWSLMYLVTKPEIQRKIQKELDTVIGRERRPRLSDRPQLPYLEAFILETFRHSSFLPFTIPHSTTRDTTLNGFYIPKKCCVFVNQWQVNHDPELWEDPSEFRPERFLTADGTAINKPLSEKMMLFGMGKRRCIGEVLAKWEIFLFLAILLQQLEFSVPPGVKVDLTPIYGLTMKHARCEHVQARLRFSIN

[12] = target: Cytochrome P450 2D6 (Homo sapiens, UniProt P10635); assay: Inhibition of CYP2D6; assay type: ADME
Cytochrome P450 2D6, sequence (P10635 whole entry): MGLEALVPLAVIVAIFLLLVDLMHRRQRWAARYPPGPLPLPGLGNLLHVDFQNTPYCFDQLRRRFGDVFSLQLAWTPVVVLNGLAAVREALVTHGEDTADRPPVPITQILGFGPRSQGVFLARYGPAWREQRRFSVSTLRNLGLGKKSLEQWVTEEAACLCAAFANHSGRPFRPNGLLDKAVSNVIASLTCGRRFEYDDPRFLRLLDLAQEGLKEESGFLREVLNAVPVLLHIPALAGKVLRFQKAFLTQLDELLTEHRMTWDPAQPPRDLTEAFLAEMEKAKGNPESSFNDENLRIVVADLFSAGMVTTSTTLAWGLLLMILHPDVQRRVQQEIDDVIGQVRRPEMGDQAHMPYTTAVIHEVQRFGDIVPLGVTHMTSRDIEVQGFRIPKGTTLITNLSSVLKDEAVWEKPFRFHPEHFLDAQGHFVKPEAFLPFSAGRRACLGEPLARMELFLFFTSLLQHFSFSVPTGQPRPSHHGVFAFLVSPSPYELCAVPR

D(3) dopamine receptor, sequence (P35462 whole entry): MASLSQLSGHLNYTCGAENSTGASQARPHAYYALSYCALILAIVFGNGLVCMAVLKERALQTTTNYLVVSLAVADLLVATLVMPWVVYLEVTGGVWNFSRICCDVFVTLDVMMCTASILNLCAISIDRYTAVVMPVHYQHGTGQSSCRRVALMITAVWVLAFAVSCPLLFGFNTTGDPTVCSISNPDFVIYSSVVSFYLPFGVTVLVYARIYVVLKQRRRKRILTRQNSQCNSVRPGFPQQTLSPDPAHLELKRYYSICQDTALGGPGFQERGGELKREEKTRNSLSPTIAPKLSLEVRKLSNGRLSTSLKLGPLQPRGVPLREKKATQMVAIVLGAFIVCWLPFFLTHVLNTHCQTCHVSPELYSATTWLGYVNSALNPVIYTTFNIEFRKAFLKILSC
D(2) dopamine receptor, sequence (P14416 whole entry): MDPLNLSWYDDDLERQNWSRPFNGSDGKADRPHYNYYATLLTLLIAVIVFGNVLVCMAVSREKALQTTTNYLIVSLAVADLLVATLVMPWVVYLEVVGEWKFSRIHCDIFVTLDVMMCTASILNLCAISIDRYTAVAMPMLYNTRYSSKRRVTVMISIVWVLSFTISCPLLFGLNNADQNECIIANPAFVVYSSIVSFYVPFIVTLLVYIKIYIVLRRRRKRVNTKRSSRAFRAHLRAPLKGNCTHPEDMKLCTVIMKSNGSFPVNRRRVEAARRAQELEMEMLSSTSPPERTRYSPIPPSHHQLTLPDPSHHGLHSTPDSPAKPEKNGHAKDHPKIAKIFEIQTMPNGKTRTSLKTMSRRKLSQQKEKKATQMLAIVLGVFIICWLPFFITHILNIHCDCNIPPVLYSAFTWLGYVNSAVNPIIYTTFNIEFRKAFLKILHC
5-hydroxytryptamine receptor 6, sequence (P50406 whole entry): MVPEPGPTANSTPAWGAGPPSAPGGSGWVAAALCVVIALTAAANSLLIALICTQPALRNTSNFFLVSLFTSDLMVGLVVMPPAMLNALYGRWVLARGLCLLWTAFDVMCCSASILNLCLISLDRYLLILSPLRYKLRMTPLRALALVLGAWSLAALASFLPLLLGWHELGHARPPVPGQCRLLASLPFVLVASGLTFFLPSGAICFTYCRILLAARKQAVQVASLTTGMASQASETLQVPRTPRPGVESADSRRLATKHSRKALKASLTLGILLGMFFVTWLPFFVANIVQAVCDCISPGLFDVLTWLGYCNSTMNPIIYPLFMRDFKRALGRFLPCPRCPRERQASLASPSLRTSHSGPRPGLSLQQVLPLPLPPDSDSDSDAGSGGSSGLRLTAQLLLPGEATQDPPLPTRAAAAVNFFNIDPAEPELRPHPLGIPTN
Cytochrome P450 3A4, sequence (P08684 whole entry): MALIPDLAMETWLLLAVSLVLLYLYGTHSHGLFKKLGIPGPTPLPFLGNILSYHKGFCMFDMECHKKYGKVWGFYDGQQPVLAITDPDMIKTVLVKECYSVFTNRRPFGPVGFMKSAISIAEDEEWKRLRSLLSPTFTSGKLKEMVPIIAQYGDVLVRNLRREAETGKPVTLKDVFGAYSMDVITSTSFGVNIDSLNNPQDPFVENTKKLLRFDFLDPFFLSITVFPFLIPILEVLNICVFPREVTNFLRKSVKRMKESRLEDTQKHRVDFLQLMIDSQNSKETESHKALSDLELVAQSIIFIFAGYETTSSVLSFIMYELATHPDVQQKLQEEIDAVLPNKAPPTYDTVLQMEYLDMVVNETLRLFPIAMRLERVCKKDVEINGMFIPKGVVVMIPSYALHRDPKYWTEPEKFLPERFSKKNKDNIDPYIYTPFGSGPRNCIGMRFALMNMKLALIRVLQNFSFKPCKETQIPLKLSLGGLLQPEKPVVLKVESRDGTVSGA
Cytochrome P450 2C9, sequence (P11712 whole entry): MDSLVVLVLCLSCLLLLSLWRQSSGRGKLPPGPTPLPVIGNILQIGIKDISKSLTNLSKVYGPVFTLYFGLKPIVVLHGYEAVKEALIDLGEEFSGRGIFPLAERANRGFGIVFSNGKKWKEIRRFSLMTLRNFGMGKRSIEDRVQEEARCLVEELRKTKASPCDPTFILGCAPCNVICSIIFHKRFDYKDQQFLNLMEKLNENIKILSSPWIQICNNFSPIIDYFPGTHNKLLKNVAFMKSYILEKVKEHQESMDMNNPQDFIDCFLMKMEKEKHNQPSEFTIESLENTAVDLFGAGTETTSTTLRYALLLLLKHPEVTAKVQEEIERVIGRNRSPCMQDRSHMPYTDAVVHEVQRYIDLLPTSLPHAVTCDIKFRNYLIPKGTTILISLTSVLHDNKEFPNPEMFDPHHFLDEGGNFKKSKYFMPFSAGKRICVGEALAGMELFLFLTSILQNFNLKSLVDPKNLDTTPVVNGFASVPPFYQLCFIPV
5-hydroxytryptamine receptor 7, sequence (P34969 whole entry): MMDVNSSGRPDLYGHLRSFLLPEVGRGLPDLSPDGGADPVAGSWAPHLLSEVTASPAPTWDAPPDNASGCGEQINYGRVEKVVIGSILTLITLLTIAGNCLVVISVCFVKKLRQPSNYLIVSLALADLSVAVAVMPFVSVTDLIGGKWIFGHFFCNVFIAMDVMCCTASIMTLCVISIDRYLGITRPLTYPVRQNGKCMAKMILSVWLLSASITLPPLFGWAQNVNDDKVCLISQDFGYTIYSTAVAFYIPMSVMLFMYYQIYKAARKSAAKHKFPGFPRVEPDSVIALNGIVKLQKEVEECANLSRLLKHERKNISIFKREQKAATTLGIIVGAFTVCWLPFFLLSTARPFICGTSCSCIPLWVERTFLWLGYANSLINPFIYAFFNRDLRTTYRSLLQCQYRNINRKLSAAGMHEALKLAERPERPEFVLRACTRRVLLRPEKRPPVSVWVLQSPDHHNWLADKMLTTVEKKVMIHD

Structure (SMILES): Cc1c(C(=O)NCCCN2CCN(c3cccc(Cl)c3Cl)CC2)cc(-c2ccccc2)n1C
- IC50 [1]: 713 nM
- IC50 [2]: 2540 nM
- IC50 [3]: 333 nM
- IC50 [4]: 915 nM
- IC50 [5]: 9700 nM
- IC50 [6]: 984 nM
- IC50 [7]: 54 nM
- Activity [8]: <25%
- IC50 [9]: > 20000 nM
- Activity [10]: 80%
- IC50 [11]: > 20000 nM
- IC50 [12]: > 20000 nM
